Laboratory results: ChEMBL document CHEMBL1142093, “In vitro activity of the oxazolidinone RWJ-416457 against linezolid-resistant and -susceptible staphylococci and enterococci” (2007)
Converted amounts (≈) assume the structure as drawn.

Key:
Enterococcus faecium [1] = assay: Antimicrobial activity against Enterococcus faecium 3 with heterozygous 23S rRNA G2576U mutation
Staphylococcus aureus [2] = assay: Antimicrobial activity against Staphylococcus aureus ST/02/2121; assay type: functional
In short: (§1)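 MIC by CLSI agar dilution. Resistant clinical enterococcal and S. aureus isolates came mostly from UK patients, a few from Brazil and Austria. Laboratory mutants were selected from clinical isolate ST/02/2121, RN4220 and hypermutable RN4220ΔmutS. Selection used serial broth passage with linezolid rising arithmetically from 0.5 to 10 μg/ml, then repeated subculture on agar with 10 μg/ml linezolid.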

Enterococcus faecalis [3] = assay: Antimicrobial activity against Enterococcus faecalis 25 with heterozygous 23S rRNA G2576U mutation; assay type: functional
In short: as §1

Staphylococcus aureus [4] = assay: Antimicrobial activity against Staphylococcus aureus RN4220 deltamutS with 23S rRNA G2576U mutation; assay type: functional
In short: as §1

Staphylococcus aureus [5] = assay: Antimicrobial activity against methicillin-resistant Staphylococcus aureus Ho 4536-0368 with heterozygous 23S rRNA G2576U mutation; assay type: functional
In short: as §1

Staphylococcus aureus [6] = assay: Antimicrobial activity against Staphylococcus aureus ST/02/2121 with 23S rRNA T2504C mutation; assay type: functional
In short: as §1

Enterococcus faecium [7] = assay: Antimicrobial activity against Enterococcus faecium 44 with heterozygous 23S rRNA G2576U mutation; assay type: functional
In short: as §1

Staphylococcus aureus [8] = assay: Antimicrobial activity against Staphylococcus aureus RN4220 with 23S rRNA G2447T mutation; assay type: functional
In short: as §1

Enterococcus faecalis [9] = assay: Antimicrobial activity against Enterococcus faecalis 1 L2 with heterozygous 23S rRNA G2576U mutation; assay type: functional
In short: as §1

Staphylococcus aureus [10] = assay: Antimicrobial activity against Staphylococcus aureus RN4220; assay type: functional
In short: as §1

Enterococcus faecium [11] = assay: Antimicrobial activity against Enterococcus faecium 28 with heterozygous 23S rRNA G2576U mutation; assay type: functional
In short: as §1

Staphylococcus aureus [12] = assay: Antimicrobial activity against methicillin-resistant Staphylococcus aureus Ho 4536-0367 with heterozygous 23S rRNA G2576U mutation; assay type: functional
In short: as §1

Enterococcus faecalis [13] = assay: Antimicrobial activity against Enterococcus faecalis 37 with heterozygous 23S rRNA G2576U mutation; assay type: functional
In short: as §1

Enterococcus faecium [14] = assay: Antimicrobial activity against Enterococcus faecium Ho 5114-0276 with heterozygous 23S rRNA G2576U mutation; assay type: functional
In short: as §1

Enterococcus faecium [15] = assay: Antimicrobial activity against Enterococcus faecium 18 with heterozygous 23S rRNA G2576U mutation; assay type: functional
In short: as §1

Enterococcus faecalis [16] = assay: Antimicrobial activity against Enterococcus faecalis 45 with heterozygous 23S rRNA G2576U mutation; assay type: functional
In short: as §1

Staphylococcus aureus [17] = assay: Antimicrobial activity against Staphylococcus aureus RN4220 deltamutS with 23S rRNA G2576U and A2503G mutation; assay type: functional
In short: as §1

Enterococcus faecium [18] = assay: Antimicrobial activity against Enterococcus faecium 16 with homozygous 23S rRNA G2576U mutation; assay type: functional
In short: as §1

Enterococcus faecium [19] = assay: Antimicrobial activity against Enterococcus faecium Ho 4418-0062 with heterozygous 23S rRNA G2576U mutation; assay type: functional
In short: as §1

Staphylococcus aureus [20] = assay: Antimicrobial activity against methicillin-resistant Staphylococcus aureus B2 with heterozygous 23S rRNA G2576U mutation; assay type: functional
In short: as §1

Enterococcus faecalis [21] = assay: Antimicrobial activity against Enterococcus faecalis Ho 4450-0446 with heterozygous 23S rRNA G2576U mutation; assay type: functional
In short: as §1

Staphylococcus aureus [22] = assay: Antimicrobial activity against methicillin-resistant Staphylococcus aureus Ho 4280-0257 with heterozygous 23S rRNA G2576U mutation; assay type: functional
In short: as §1

Enterococcus faecium [23] = assay: Antimicrobial activity against Enterococcus faecium 2 L1 with homozygous 23S rRNA G2576U mutation
Enterococcus faecium [24] = assay: Antimicrobial activity against Enterococcus faecium Ho 4136-0042; assay type: functional; details: in the assay text read “H0 4136-0043” for “Ho 4136-0042”
In short: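 MIC by CLSI agar dilution against a clinical enterococcal isolate. The isolates were either linezolid-susceptible UK clinical isolates (about 100 per group) or among 23 linezolid-resistant clinical enterococci and S. aureus, mostly from UK patients, with a few from Brazil and Austria.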

Staphylococcus aureus [25] = assay: Antimicrobial activity against Staphylococcus aureus RN4220 with 23S rRNA G2576U mutation; assay type: functional
In short: as §1

Staphylococcus aureus [26] = assay: Antimicrobial activity against Staphylococcus aureus RN4220 deltamutS; assay type: functional
In short: as §1

Staphylococcus aureus [27] = assay: Antimicrobial activity against Staphylococcus aureus RN4220 deltamutS revertant with 23S rRNA G2576U mutation; assay type: functional
In short: as §1

Staphylococcus aureus [28] = assay: Antimicrobial activity against Staphylococcus aureus ST/02/2121 with 23S rRNA G2447T mutation; assay type: functional
In short: as §1

Staphylococcus aureus [29] = assay: Antimicrobial activity against methicillin-resistant Staphylococcus aureus Ho 4280-0258 with heterozygous 23S rRNA G2576U mutation; assay type: functional
In short: as §1

Enterococcus faecalis [30] = assay: Antimicrobial activity against Enterococcus faecalis 9 with heterozygous 23S rRNA G2576U mutation; assay type: functional
In short: as §1

Enterococcus faecium [31] = assay: Antimicrobial activity against Enterococcus faecium 34 with homozygous 23S rRNA G2576U mutation; assay type: functional
In short: as §1

Enterococcus faecium [32] = assay: Antimicrobial activity against Enterococcus faecium 31 with heterozygous 23S rRNA G2576U mutation; assay type: functional
In short: as §1

Staphylococcus aureus [33] = assay: Antimicrobial activity against methicillin-resistant Staphylococcus aureus Ho 4280-0256 with heterozygous 23S rRNA G2576U mutation; assay type: functional
In short: as §1

CC(=O)NC[C@H]1CN(c2ccc(N3Cc4cn(C)nc4C3)c(F)c2)C(=O)O1
MIC (Enterococcus faecium [1]): 16 µg/mL (≈ 42.9 µM)
MIC (Staphylococcus aureus [2]): 1 µg/mL (≈ 2.68 µM)
MIC (Enterococcus faecalis [3]): 16 µg/mL (≈ 42.9 µM)
MIC (Staphylococcus aureus [4]): 8 µg/mL (≈ 21.4 µM)
MIC (Staphylococcus aureus [5]): 8 µg/mL (≈ 21.4 µM)
MIC (Staphylococcus aureus [6]): 8 µg/mL (≈ 21.4 µM)
MIC (Enterococcus faecium [7]): 4 µg/mL (≈ 10.7 µM)
MIC (Staphylococcus aureus [8]): 8 µg/mL (≈ 21.4 µM)
MIC (Enterococcus faecalis [9]): 16 µg/mL (≈ 42.9 µM)
MIC (Staphylococcus aureus [10]): 0.5 µg/mL (≈ 1.34 µM)
MIC (Enterococcus faecium [11]): 8 µg/mL (≈ 21.4 µM)
MIC (Staphylococcus aureus [12]): 2 µg/mL (≈ 5.36 µM)
MIC (Enterococcus faecalis [13]): 8 µg/mL (≈ 21.4 µM)
MIC (Enterococcus faecium [14]): 2 µg/mL (≈ 5.36 µM)
MIC (Enterococcus faecium [15]): 8 µg/mL (≈ 21.4 µM)
MIC (Enterococcus faecalis [16]): 8 µg/mL (≈ 21.4 µM)
MIC (Staphylococcus aureus [17]): 8 µg/mL (≈ 21.4 µM)
MIC (Enterococcus faecium [18]): 16 µg/mL (≈ 42.9 µM)
MIC (Enterococcus faecium [19]): 16 µg/mL (≈ 42.9 µM)
MIC (Staphylococcus aureus [20]): 8 µg/mL (≈ 21.4 µM)
MIC (Enterococcus faecalis [21]): 2 µg/mL (≈ 5.36 µM)
MIC (Staphylococcus aureus [22]): 8 µg/mL (≈ 21.4 µM)
MIC (Enterococcus faecium [23]): 32 µg/mL (≈ 85.7 µM)
MIC (Enterococcus faecium [24]): 16 µg/mL (≈ 42.9 µM)
MIC (Staphylococcus aureus [25]): 4 µg/mL (≈ 10.7 µM)
MIC (Staphylococcus aureus [26]): 0.5 µg/mL (≈ 1.34 µM)
MIC (Staphylococcus aureus [27]): 8 µg/mL (≈ 21.4 µM)
MIC (Staphylococcus aureus [28]): 4 µg/mL (≈ 10.7 µM)
MIC (Staphylococcus aureus [29]): 8 µg/mL (≈ 21.4 µM)
MIC (Enterococcus faecalis [30]): 16 µg/mL (≈ 42.9 µM)
MIC (Enterococcus faecium [31]): 32 µg/mL (≈ 85.7 µM)
MIC (Enterococcus faecium [32]): 8 µg/mL (≈ 21.4 µM)
MIC (Staphylococcus aureus [33]): 4 µg/mL (≈ 10.7 µM)

CC(=O)NC[C@H]1CN(c2ccc(N3CCOCC3)c(F)c2)C(=O)O1 [LINEZOLID]
MIC (Enterococcus faecium [1]): 64 µg/mL (≈ 190 µM)
MIC (Enterococcus faecalis [3]): 32 µg/mL (≈ 94.9 µM)
MIC (Staphylococcus aureus [4]): 16 µg/mL (≈ 47.4 µM)
MIC (Staphylococcus aureus [5]): 32 µg/mL (≈ 94.9 µM)
MIC (Staphylococcus aureus [6]): 16 µg/mL (≈ 47.4 µM)
MIC (Enterococcus faecium [7]): 16 µg/mL (≈ 47.4 µM)
MIC (Staphylococcus aureus [8]): 16 µg/mL (≈ 47.4 µM)
MIC (Enterococcus faecalis [9]): 32 µg/mL (≈ 94.9 µM)
MIC (Enterococcus faecium [11]): 16 µg/mL (≈ 47.4 µM)
MIC (Staphylococcus aureus [12]): 8 µg/mL (≈ 23.7 µM)
MIC (Enterococcus faecalis [13]): 32 µg/mL (≈ 94.9 µM)
MIC (Enterococcus faecium [14]): 8 µg/mL (≈ 23.7 µM)
MIC (Enterococcus faecium [15]): 32 µg/mL (≈ 94.9 µM)
MIC (Enterococcus faecalis [16]): 32 µg/mL (≈ 94.9 µM)
MIC (Staphylococcus aureus [17]): 32 µg/mL (≈ 94.9 µM)
MIC (Enterococcus faecium [18]): 64 µg/mL (≈ 190 µM)
MIC (Enterococcus faecium [19]): 32 µg/mL (≈ 94.9 µM)
MIC (Staphylococcus aureus [20]): 32 µg/mL (≈ 94.9 µM)
MIC (Staphylococcus aureus [22]): 32 µg/mL (≈ 94.9 µM)
MIC (Enterococcus faecium [23]): 64 µg/mL (≈ 190 µM)
MIC (Enterococcus faecium [24]): 64 µg/mL (≈ 190 µM)
MIC (Staphylococcus aureus [25]): 16 µg/mL (≈ 47.4 µM)
MIC (Staphylococcus aureus [27]): 16 µg/mL (≈ 47.4 µM)
MIC (Staphylococcus aureus [28]): 16 µg/mL (≈ 47.4 µM)
MIC (Staphylococcus aureus [29]): 32 µg/mL (≈ 94.9 µM)
MIC (Enterococcus faecalis [30]): 64 µg/mL (≈ 190 µM)
MIC (Enterococcus faecium [31]): 64 µg/mL (≈ 190 µM)
MIC (Enterococcus faecium [32]): 32 µg/mL (≈ 94.9 µM)
MIC (Staphylococcus aureus [33]): 16 µg/mL (≈ 47.4 µM)
